Most compounds without a hit are left out; they make up all but 2.5% or so of the library.
NR2E3 ag-1: NR2E3 agonists in two-hybrid cells, primary screen, cell-based, luminescence, CHO-S, Gal4-NCOR/VP16-NR2E3; luciferase; inhibition of corepressor binding, % at 3.98 µM; hit rate 0.35% among 360,000; AID 602229, 2012;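 active means inhibition above the mean of all tested compounds plus 3 SD, cut at about 70% in these data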;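 further: 0% = DMSO with NR2E3 transfected cells and 100% = cells lacking NR2E3 construct; higher means lower luciferase signal from less NR2E3 corepressor binding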
GalR3 antag: GalR3 antagonists in HEK293 cells, primary screen, cell-based, fluorescence readout; Galanin receptor type 3 (Homo sapiens), O60755; HEK293 GalR3-CNG cAMP membrane potential fluorescence; galR3 body fused to GalR1 C-terminus; inhibition, % at 3 µM; hit rate 0.44% among 360,000; AID 651719, 2012;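 active means inhibition above the screen-wide average plus 3 SD, cut at about 13% in these data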;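 further: forskolin and galanin both at EC90 stimulate the cells; cAMP rise reported by CNG channel membrane potential dye signal; 0% = forskolin plus galanin with DMSO and 100% = forskolin alone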
Target sequence (O60755 1-299 limits assumed): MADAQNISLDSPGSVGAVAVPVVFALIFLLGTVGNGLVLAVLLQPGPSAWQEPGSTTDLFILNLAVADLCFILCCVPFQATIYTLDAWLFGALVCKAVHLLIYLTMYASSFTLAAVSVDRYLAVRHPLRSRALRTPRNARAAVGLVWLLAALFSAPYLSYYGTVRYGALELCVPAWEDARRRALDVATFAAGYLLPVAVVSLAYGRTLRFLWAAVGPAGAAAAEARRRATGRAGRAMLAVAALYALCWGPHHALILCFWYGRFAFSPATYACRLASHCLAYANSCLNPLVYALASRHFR
NadD block: inhibitors of S. aureus NadD, primary screen, biochemical, colorimetric, uHTS. Nicotinate-nucleotide adenylyltransferase NadD (Staphylococcus aureus N315). purified NadD enzyme, colorimetric absorbance read-out. inhibition, % at 20 µM. hit rate 0.78% among 360,000; in the data active means inhibition above about 26%
MsrA inh: bovine MsrA enzyme inhibitors, primary screen, biochemical, absorbance, HTS; Methionine sulfoxide reductase A (Bos taurus); purified bovine MsrA, absorbance read-out; inhibition, % at 15.5 µM; hit rate 0.75% among 360,000; AID 651718, 2012; in the data active means inhibition above about 4.5%;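 further: 0% = vehicle wells with enzyme and 100% = reference inhibitor wells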
MsrA act: bovine MsrA enzyme activators, primary screen, biochemical, absorbance, HTS; Methionine sulfoxide reductase A (Bos taurus); activation, % at 10.6 µM; AID 602163, 2012; purified bovine MsrA, absorbance read-out; hit rate 0.3% among 360,000; in the data active means activation above about 7.5%;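 further: 0% = vehicle and 100% = reference activator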
NR2E3 ag-2: inhibitors of NR2E3-RetCOR corepressor binding, primary screen, NR2E3 agonist project, biochemical, TR-FRET, GST-NR2E3, biotin-RetCOR; Photoreceptor-specific nuclear receptor (Homo sapiens), Q9Y5X4; 1536-well; inhibition of corepressor binding, % at 4.78 µM; hit rate 0.12% among 320,000;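 active means percent inhibition above the cutoff of mean plus 3 SD of all tested compounds, set per screening campaign, cut at about 20% in these data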;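 further: 0% = DMSO wells and 100% = biotin wells as full block of FRET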
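system = GST-tagged NR2E3 plus biotinylated RetCOR corepressor | input = 1.35 nM GST-NR2E3 | also added = 7 nM biotin-RetCOR | schedule = 5 h incubation at 4 °C | measured by = TR-FRET with europium anti-GST and streptavidin-D2, 340 nm excitation | read-out = percent loss of FRET ratio relative to control wells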
NadD inh conf: inhibitors of S. aureus NadD, confirmation, biochemical, colorimetric, single concentration | shares compounds with NadD block | purified S. aureus NadD, colorimetric enzyme assay | inhibition, % at 20 µM | hit rate 13% among 2,000 | AID 624309, 2012; in the data active means inhibition mostly above about 42%, no sharp cut-off; inactive means mostly below about 42%
* marks the source's active call; other numbers are inactive results; . = no result shown; ! = repeats disagree.

SMILES | NR2E3 ag-1 | GalR3 antag | NadD block | MsrA inh | MsrA act | NR2E3 ag-2 | NadD inh conf
O=C(NNc1ccccc1[N+](=O)[O-])Nc1ccc(Cl)c(Cl)c1 | -20 | 0 | -5 | 1 | -3 | -1 | .
O=C(CNc1ccc2ccccc2c1)N/N=C/c1cc2ccccc2nc1Cl | -82 | 2 | 40* | 2 | -4 | 3 | 21
O=C(NCCc1ccc(F)cc1)c1cccc2c1C(=O)c1ccc(N3CCC(Cc4ccccc4)CC3)cc1S2(=O)=O | -20 | . | 28* | . | -2 | . | 5
CCN1CCN(CC(O)COc2ccc(Cl)cc2)CC1 (stereo not given) | -7 | 2 | -6 | 0 | -4 | 4 | .
CCc1[nH]nc2c1C(c1cccnc1)C(C#N)=C(N)O2 (stereo not given) | -11 | -1 | -6 | 1 | -7 | -1 | .
COc1ccccc1[C@@]1(C)ON(c2ccccc2C(F)(F)F)C1=O | 9 | -6 | -7 | 0 | -7 | -1 | .
Cc1sc(NC(=O)Cc2ccc3c(c2)OCO3)nc1-c1ccc2c(c1)CCN2C(=O)c1ccc(F)cc1 | 12 | -10 | 35* | 0 | -8 | 2 | 28
COc1ccc(C(=O)OCC(=O)NC2CC2)cc1OC | 7 | -5 | -2 | 0 | -7 | 4 | .
CCOc1ccc(S(=O)(=O)N2CN(c3cccc(C(C)=O)c3)c3nc4ccccc4nc32)cc1 | -22 | 8 | 30* | 2 | -7 | . | 8
Cc1ccccc1-n1c(=S)[nH]c2nc3c(cc2c1=O)CCCC3 | 12 | -2 | -1 | 3 | -4 | 5 | .
Cc1ccc(C)c(N2CCN(CC(=O)Nc3ccc4[nH]c(=O)[nH]c4c3)CC2)c1 | -11 | . | 6 | 1 | -1 | -2 | .
O=C(NNC(=O)c1cc2cc(Br)ccc2oc1=O)c1ccc(O)cc1O | -25 | 0 | 29* | 2 | -2 | 1 | 58*
O=C(CCN1C(=O)c2ccccc2C1=O)Nc1ccc(F)cc1F | -2 | -6 | -1 | -2 | -1 | 2 | .
Cc1cccc(NC(=O)c2nc[nH]c2C(=O)NCCCCNC(=O)c2[nH]cnc2C(=O)Nc2cccc(C)c2)c1 | -30 | -4 | 37* | -1 | -2 | . | 11
NC(CSC1(c2ccc(Cl)cc2)c2ccccc2-c2ccccc21)C(=O)O (stereo not given) | -19 | -4 | 41* | 0 | 0 | . | 57*
CCN1CCN(c2ccc(S(=O)(=O)N3CCCCC3)cc2NC(=O)c2ccc(C)c(C)c2)CC1 | -1 | -6 | -1 | 1 | -1 | . | .
O=C1C(Cc2ccccc2)Nc2ncnc(N3CCN(c4ccccc4)CC3)c2N1Cc1ccc(Br)cc1 (stereo not given) | 18 | -7 | 42* | 0 | -10 | . | 11
O=C(NC1CCCCCCC1)c1c(O)c2ccccc2[nH]c1=O | -11 | 3 | 2 | 1 | -2 | 1 | .
COc1ccccc1/C=C/C(=O)NC(=S)Nc1ccc(S(=O)(=O)N(C)c2ccccc2)cc1 | -32 | 0 | 34* | 0 | -2 | -1 | 6
Cc1nc2ccc(NC(=O)c3ccc(Cl)c(NC(=O)c4cccs4)c3)cc2s1 | -41 | 2 | 28* | 1 | -12 | 0 | 14
CCOC(=O)c1cc(-c2ccc(N3C(c4ccsc4)=Cc4ccccc4C3CC(C)=O)cc2)cc([N+](=O)[O-])c1 (stereo not given) | 7 | -4 | 32* | 1 | -12 | . | 0
O=C1NC(=S)SC1=Cc1cc(Br)ccc1O | 23 | 2 | -1 | 1 | -6 | . | .
Cc1cc(NCCCCCCCNc2cc(C)nc3cc([N+](=O)[O-])ccc23)c2ccc([N+](=O)[O-])cc2n1 | 21 | -5 | 66* | 1 | 0 | . | 65*
COc1cc(/C=C/C(=O)OCC(=O)NC(=O)NC2CCCCC2C)ccc1OC(F)F (stereo not given) | 14 | -2 | -5 | 0 | -2 | -4 | .
O=C(O)c1ccc(N=Nc2c(O)[nH]c3ccc(Br)cc23)cc1 | -65 | -4 | 1 | 0 | -2 | 0 | .
SMILES | NR2E3 ag-1 | GalR3 antag | NadD block | MsrA inh | MsrA act | NR2E3 ag-2 | NadD inh conf
Cc1ccccc1N/N=C/c1sc(=O)n(Cc2cccc(C(=O)O)c2)c1Cl | -13 | -4 | 5 | 3 | -7 | -5 | .
O=[N+]([O-])c1cccc(SSc2cccc([N+](=O)[O-])c2)c1 | -27 | -6 | 44* | 1 | 17* | . | 58*
Cc1ccc(Nc2nnc(SCC(=O)Nc3ncc(S(=O)(=O)c4ccc([N+](=O)[O-])cc4)s3)s2)cc1 | -33 | -9 | 45* | 0 | -4 | -1 | 8
O=C(CSc1nnc(SCc2ccccc2)s1)N/N=C/C=C/c1ccco1 | 2 | -2 | 48* | 0 | -3 | 0 | 43*
N#CCn1cc(/C=N/NC(=O)c2cc3c(ccc4ccccc43)o2)c2ccccc21 | -6 | -8 | 31* | 4 | -6 | 1 | 24
Cc1cc(F)ccc1S(=O)(=O)Nc1ccccc1C(=O)Nc1ccccc1-c1nc2ccccc2[nH]1 | -9 | . | 33* | . | -5 | 0 | 0
O=C(Nc1nccs1)c1ccc(CSc2ccccc2)o1 | -91 | -5 | -1 | 1 | -10 | 2 | .
CC(C)c1ccc(CNc2c([N+](=O)[O-])c(=O)oc3ccccc23)cc1 | -14 | -4 | -2 | 0 | -14 | 3 | .
COc1cccc(=O)c2c(C)n(CC(=O)c3ccccc3)c(C)c12 | -24 | 0 | 45* | 1 | -8 | -2 | 25
Cc1ccc(CC(=O)N/N=C/c2ccc(OC(=O)c3ccc([N+](=O)[O-])cc3)cc2)cc1 | -31 | -3 | 33* | 0 | -3 | 0 | 5
COc1ccc(NC(=O)CCCSc2ccccc2)cc1 | 10 | -4 | 8 | 1 | 0 | 1 | .
CCCCN(C(=O)c1ccccc1Br)C(c1ccc(OC)cc1)c1nc2ccccc2[nH]1 (stereo not given) | -17 | -8 | 1 | -1 | -1 | . | .

Source: PubChem (several laboratories)
